Test results as given in ChEMBL document CHEMBL4433203, “Design, synthesis, and evaluation of isoflavone analogs as multifunctional agents for the treatment of Alzheimer's disease” (Eur J Med Chem, 2019).
Active and inactive are the calls of the source. No cut-off for these calls is given here.

Experiments:
[1] = Cytotoxicity in human SH-SY5Y cells assessed as reduction in cell viability after 72 hrs incubation by MTT assay
Cholinesterase = Cholinesterase (Mus musculus, UniProt Q03311); assay: Inhibition of mouse plasma BuChE using S-butyrylacetylthiocholine iodide as substrate measured after 30 mins by Ellman's method relative to control
Acetylcholinesterase = target: T1, Acetylcholinesterase (Mus musculus, UniProt P21836); assay: Inhibition of mouse brain AChE using acetylthiocholine iodide as substrate measured after 30 mins by Ellman's method
T1 sequence (P21836 whole entry): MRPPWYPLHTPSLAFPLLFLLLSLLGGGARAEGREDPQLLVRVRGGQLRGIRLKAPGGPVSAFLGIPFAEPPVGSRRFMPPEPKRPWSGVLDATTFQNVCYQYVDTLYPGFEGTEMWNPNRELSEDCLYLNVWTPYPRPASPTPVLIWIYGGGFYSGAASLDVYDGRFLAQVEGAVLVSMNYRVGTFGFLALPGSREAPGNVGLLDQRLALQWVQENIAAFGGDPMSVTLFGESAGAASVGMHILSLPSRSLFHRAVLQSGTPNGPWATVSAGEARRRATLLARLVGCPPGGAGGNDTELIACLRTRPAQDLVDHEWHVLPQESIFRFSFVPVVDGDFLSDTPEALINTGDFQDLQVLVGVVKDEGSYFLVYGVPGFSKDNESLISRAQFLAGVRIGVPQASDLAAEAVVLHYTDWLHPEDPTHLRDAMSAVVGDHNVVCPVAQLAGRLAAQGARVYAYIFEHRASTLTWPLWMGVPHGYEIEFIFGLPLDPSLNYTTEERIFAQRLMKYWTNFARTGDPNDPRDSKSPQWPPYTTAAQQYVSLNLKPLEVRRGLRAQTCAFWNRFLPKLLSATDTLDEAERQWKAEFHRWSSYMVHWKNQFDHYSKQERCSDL

[2] = target: T2, Acetylcholinesterase (Mus musculus) (UniProt P21836); conditions: at 10 µM
T2 sequence (whole entry): T1 sequence (P21836 whole entry)

Histamine H3 receptor [3] = target: T3, Histamine H3 receptor (Homo sapiens, UniProt Q9Y5N1); assay: Inhibition of human H3R expressed in methylhistamine-induced human H3-bla U2OS cells at 10 uM incubated for 30 mins by beta-lactamase complementation technology relative to control; type: cell-based
[4] = Antioxidant activity assessed as AAPH radical scavenging activity preincubated for 15 mins with fluorescein before AAPH addition and recorded every 2 mins for 160 mins by ORAC-FL assay; type: functional
Summary of the method: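 ORAC-FL assay in 75 mM PBS, pH 7.4. Compound was preincubated with fluorescein (20 nM final) for 15 min at 37 °C, then AAPH (18 mM final) was added. Fluorescence (ex 460/em 520 nm) was read every 2 min for 160 min. Net area under the decay curve, blank-normalized, is expressed as µM Trolox equivalents per µM compound. Duplicates, ≥3 independent assays.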

Histamine H3 receptor [5] = target: T3, Histamine H3 receptor; assay: Inhibition of human H3R expressed in methylhistamine-induced human H3-bla U2OS cells incubated for 30 mins by beta-lactamase complementation technology; type: cell-based
Summary of the method: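 H3-bla U2OS cells co-express human H3R-Gal4-VP16 (TEV site) and β-arrestin/TEV protease with a UAS-β-lactamase reporter. IC50 came from log concentration-inhibition curves. Triplicates, three independent experiments.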

BV-2 [6] = assay: Antiinflammatory activity in mouse BV2 cells assessed as reduction in LPS-induced TNF-alpha production at 10 uM pretreated for 1 hr followed by LPS challenge and measured after 24 hrs by ELISA assay; type: functional, cell-based
BV-2 [7] = assay: Antiinflammatory activity in mouse BV2 cells assessed as reduction in LPS-induced IL-6 production at 10 uM pretreated for 1 hr followed by LPS challenge and measured after 24 hrs by ELISA assay; type: functional, cell-based
SH-SY5Y = assay: Neuroprotective activity against copper-induced cytotoxicity in human SH-SY5Y cells expressing APP Swedish mutant assessed as increase in cell viability at 10 uM pre-incubated for 2 hrs followed by copper addition and measured after 24 hrs by MTT assay; type: functional, cell-based

T3 sequence (Q9Y5N1 whole entry): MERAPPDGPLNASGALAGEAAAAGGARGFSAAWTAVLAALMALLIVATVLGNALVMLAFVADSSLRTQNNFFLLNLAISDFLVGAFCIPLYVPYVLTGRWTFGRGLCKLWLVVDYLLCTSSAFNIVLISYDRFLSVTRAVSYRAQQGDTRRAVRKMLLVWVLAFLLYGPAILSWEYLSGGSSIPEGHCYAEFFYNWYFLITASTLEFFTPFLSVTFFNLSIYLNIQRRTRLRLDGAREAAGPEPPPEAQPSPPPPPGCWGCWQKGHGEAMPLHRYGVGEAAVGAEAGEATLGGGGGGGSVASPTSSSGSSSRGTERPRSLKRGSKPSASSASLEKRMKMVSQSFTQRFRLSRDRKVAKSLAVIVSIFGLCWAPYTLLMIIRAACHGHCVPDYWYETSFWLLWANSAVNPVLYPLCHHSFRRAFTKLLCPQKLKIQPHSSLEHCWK
Sequence of Cholinesterase (Q03311 whole entry): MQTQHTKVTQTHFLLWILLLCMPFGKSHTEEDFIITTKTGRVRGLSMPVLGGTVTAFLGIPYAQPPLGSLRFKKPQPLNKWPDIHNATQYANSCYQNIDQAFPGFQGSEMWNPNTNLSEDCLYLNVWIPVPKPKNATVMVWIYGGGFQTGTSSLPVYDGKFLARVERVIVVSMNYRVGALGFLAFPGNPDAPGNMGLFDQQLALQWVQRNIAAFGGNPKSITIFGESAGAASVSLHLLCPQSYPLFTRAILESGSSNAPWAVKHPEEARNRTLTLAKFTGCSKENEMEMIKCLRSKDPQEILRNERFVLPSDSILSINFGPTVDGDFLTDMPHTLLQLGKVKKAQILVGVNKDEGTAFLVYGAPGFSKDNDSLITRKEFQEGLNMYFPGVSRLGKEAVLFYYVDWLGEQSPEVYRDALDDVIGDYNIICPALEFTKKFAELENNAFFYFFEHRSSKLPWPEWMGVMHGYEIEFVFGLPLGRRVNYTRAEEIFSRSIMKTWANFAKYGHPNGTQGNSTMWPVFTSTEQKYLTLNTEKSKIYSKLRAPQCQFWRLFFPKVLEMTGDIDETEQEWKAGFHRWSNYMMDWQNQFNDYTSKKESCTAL

Row | Compound | IC50 (Cholinesterase; read-out: IC50) | IC50 (Acetylcholinesterase; read-out: IC50) | inhibition [2] | inhibition (Histamine H3 receptor [3]) | Activity [4] | IC50 (Histamine H3 receptor [5]; read-out: IC50) | also measured
1 | CCN(C)C(=O)Oc1cccc([C@H](C)N(C)C)c1 [RIVASTIGMINE] |  |  |  |  |  |  | CC50 at 72 h ([1]; SH-SY5Y cells): 67.8 µM
2 | O=c1c(-c2ccc(O)cc2)coc2cc(OCCCCN3CCCCC3)ccc12 | 24.8 µM | 26.8 µM | 63.4% | 6.88% | 0.88 equiv/µM | > 50 µM | 
3 | S=C(NC1CCCCC1)N1CCC(c2cnc[nH]2)CC1 [THIOPERAMIDE] |  |  |  | 71.1% |  |  | CC50 at 72 h ([1]; SH-SY5Y cells): 85.8 µM
4 | COc1ccc(-c2coc3cc(OCCNC(=O)OC(C)(C)C)ccc3c2=O)cc1 |  |  | -0.17% |  | 0.05 equiv/µM |  | IC50 (Cholinesterase): Not Active; IC50 (Acetylcholinesterase): Not Active; IC50 (Histamine H3 receptor [5]; u2os): Not Active
5 | COc1ccc(-c2coc3cc(OCCN)ccc3c2=O)cc1.Cl |  | > 50 µM | 16.9% | -6.69% | 0.08 equiv/µM |  | IC50 (Cholinesterase): Not Active; IC50 (Histamine H3 receptor [5]; u2os): Not Active
6 | CCN(C)CCCOc1ccc2c(=O)c(-c3ccc(OC)cc3)coc2c1 |  | 22.6 µM |  |  | 0.12 equiv/µM | 0.52 µM | 
7 | COc1ccc(-c2coc3cc(OCCNc4c5c(nc6ccccc46)CCCC5)ccc3c2=O)cc1 | 0.38 µM | 0.96 µM | 85.8% | 60.5% | 0.01 equiv/µM | > 10 µM | 
8 | COc1cc2c(cc1OC)C(=O)C(CC1CCN(Cc3ccccc3)CC1)C2 (stereo not given) [DONEPEZIL] |  |  |  |  |  |  | Activity (BV-2 [6]): inactive; Activity (BV-2 [7]): inactive; Activity (SH-SY5Y): inactive; CC50 at 72 h ([1]; sh-sy5y): 25.1 µM
9 | COc1ccc(-c2coc3cc(OCCNC4CCCCC4)ccc3c2=O)cc1 | 21.6 µM | 5 µM | 73.7% | 41% | 0.01 equiv/µM | > 50 µM | 
10 | COc1ccc(-c2coc3cc(OCCNC4CCCC4)ccc3c2=O)cc1 | 5.98 µM | 4.5 µM | 78.5% | 47.1% | 0.01 equiv/µM | > 50 µM | 
11 | COc1ccc(-c2coc3cc(OCCOCCN4CCCCC4)ccc3c2=O)cc1 | > 50 µM | > 50 µM | 35% | 30.3% | 0.01 equiv/µM | > 50 µM | 
12 | COc1ccc(-c2coc3cc(OCCN4C(=O)c5ccccc5C4=O)ccc3c2=O)cc1 |  | > 50 µM | 11.2% |  | 0.01 equiv/µM |  | IC50 (Cholinesterase): Not Active; IC50 (Histamine H3 receptor [5]; u2os): Not Active
13 | O=c1c(-c2ccc(OCCN3CCCCC3)cc2)coc2cc(OCCN3CCCCC3)ccc12 | 2.92 µM | 0.35 µM | 82.8% | 71.5% | 0.14 equiv/µM | 1.94 µM | 
14 | COc1ccc(-c2coc3cc(OCCCCN4CCCCC4)ccc3c2=O)cc1 | 8.83 µM | 3.98 µM |  |  | 0.07 equiv/µM | 0.73 µM | 
15 | CCN(C)CCCCOc1ccc2c(=O)c(-c3ccc(OC)cc3)coc2c1 |  | 9.47 µM |  |  | 0.11 equiv/µM | 0.43 µM | 
16 | O=c1c(-c2ccc(OCCN3CCCCC3)cc2)coc2cc(OCCCCN3CCCCC3)ccc12 | 2.49 µM | 0.2 µM | 85.1% | 72.4% | 0.11 equiv/µM | 0.41 µM | 
17 | Cc1c(C)c2c(c(C)c1O)CCC(C)(C(=O)O)O2 (stereo not given) |  |  |  |  | 1 equiv/µM |  | 
18 | O=c1c(-c2ccc(OCCN3CCCCC3)cc2)coc2cc(OCCN3CCCC3)ccc12 | 4.55 µM | 0.71 µM |  |  | 0.14 equiv/µM | 2.07 µM | 
